Reference: ChEMBL document CHEMBL2010801, “Semisynthesis and antimicrobial activity of novel guttiferone-A derivatives” (Bioorg Med Chem, 2012)
Converted amounts (≈) assume the structure as drawn. The source made the active and inactive calls. The calls are words filed in the database; no cut-off is given here.

Legend:
Pseudomonas aeruginosa = test: Antimicrobial activity against Pseudomonas aeruginosa ATCC 9027 after 24 hrs by broth microdilution method; format: functional
Summary of the method: (§1)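 Microplate broth microdilution with a serial dilution series of compounds, using chloramphenicol as the antibacterial control. Bacterial plates were incubated at 35 °C for 24 h.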

Bacillus cereus = test: Antimicrobial activity against Bacillus cereus ATCC 11778 after 24 hrs by broth microdilution method; format: functional; conditions: for MIC: read-out: MIC100; summary of the method: as §1
Proteus mirabilis = test: Antimicrobial activity against Proteus mirabilis ATCC 25933 after 24 hrs by broth microdilution method; format: functional; summary of the method: as §1
Candida tropicalis = test: Antifungal activity against Candida tropicalis ATCC 750 after 24 hrs by broth microdilution method; format: functional
Summary of the method: (§2)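 Broth microdilution in microplates with a serial dilution series of compounds. Amphotericin B served as the fungicidal control and fluconazole as the fungistatic control. Yeast plates were incubated at 37 °C for 24 h.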

Pichia kudriavzevii = test: Antifungal activity against Candida krusei ATCC 6258 after 24 hrs by broth microdilution method; format: functional; summary of the method: as §2
Nakaseomyces glabratus = test: Antifungal activity against Candida glabrata ATCC 90030 after 24 hrs by broth microdilution method; format: functional; summary of the method: as §2
Escherichia coli = test: Antimicrobial activity against Escherichia coli ATCC 25922 after 24 hrs by broth microdilution method; format: functional; summary of the method: as §1
Salmonella typhimurium = test: Antimicrobial activity against Salmonella typhimurium ATCC 14028 after 24 hrs by broth microdilution method; format: functional; summary of the method: as §1
[1] = system: Staphylococcus epidermidis; test: Antimicrobial activity against Staphylococcus epidermidis ATCC 12228 after 24 hrs by broth microdilution method; format: functional; summary of the method: as §1
Candida albicans = test: Antifungal activity against Candida albicans ATCC 09548 after 24 hrs by broth microdilution method; format: functional; summary of the method: as §2
[2] = Cytotoxicity against human PBMC after 48 hrs by MTT assay; format: cell-based; conditions: PBMC (peripheral blood mononuclear cells)
Summary of the method: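 Normal human PBMC from healthy volunteers were isolated by Ficoll-Hypaque density gradient and seeded at 2.4 × 10⁶ cells/mL. Compounds were added at 100 to 0.06 and cells held 48 h at 37 °C, 5% CO₂. MTT was then added for 4 h, formazan dissolved in DMSO and A560 read. Untreated cells were taken as 100% viability. CC50 was obtained by linear regression.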

Nannizzia gypsea = test: Antifungal activity against Microsporum gypseum after 48 hrs by broth microdilution method; format: functional
Summary of the method: (§3)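 Broth microdilution against filamentous fungi with serially diluted compounds. Amphotericin B (fungicidal) and fluconazole (fungistatic) were run as controls. Plates were incubated at 30 °C for 48 h.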

Candida parapsilosis = test: Antifungal activity against Candida parapsilosis ATCC 69548 after 24 hrs by broth microdilution method; format: functional; summary of the method: as §2
Trichophyton tonsurans = test: Antifungal activity against Trichophyton tonsurans after 48 hrs by broth microdilution method; format: functional; summary of the method: as §3
Cryptococcus neoformans = test: Antifungal activity against Cryptococcus neoformans ATCC 90012 after 24 hrs by broth microdilution method; format: functional; summary of the method: as §2
Staphylococcus aureus [3] = test: Antimicrobial activity against Staphylococcus aureus ATCC 6538 after 24 hrs by broth microdilution method; format: functional; conditions: for MIC50 / MIC: ATCC 6538, 24 h; for MIC50: read-out: MIC50; for MIC: read-out: MIC100; summary of the method: as §1
Staphylococcus aureus [4] = test: Ratio of MIC100 for chloramphenicol to MIC100 of compound for Staphylococcus aureus ATCC 6538 after 24 hrs by broth microdilution method; format: functional
[5] = system: Staphylococcus epidermidis; test: Ratio of MIC100 for chloramphenicol to MIC100 of compound for Staphylococcus epidermidis ATCC 12228 after 24 hrs by broth microdilution method; format: functional
[6] = Salmonella enterica subsp. enterica serovar Typhimurium

CC(C)=CCC[C@]1(C)[C@@H](CC=C(C)C)C[C@@]2(CC=C(C)C)C(=O)C(C(=O)c3ccc(OC(=O)c4ccc(Cl)cc4)c(OC(=O)c4ccc(Cl)cc4)c3)=C(O)[C@]1(CC=C(C)C)C2=O
MIC50 (Pseudomonas aeruginosa): inactive
MIC100 (Pseudomonas aeruginosa): inactive
MIC50 (Bacillus cereus; ATCC 11778, 24 h): 354 µM (≈ 312 µg/mL)
MIC (Bacillus cereus; ATCC 11778, 24 h): 45.5 µM (≈ 40 µg/mL)
MIC100 (Proteus mirabilis): inactive
MIC50 (Candida tropicalis): inactive
MIC100 (Candida tropicalis): inactive
MIC50 (Pichia kudriavzevii): inactive
MIC100 (Pichia kudriavzevii): inactive
MIC50 (Nakaseomyces glabratus): inactive
MIC100 (Nakaseomyces glabratus): inactive
MIC100 (Escherichia coli): inactive
MIC50 (Escherichia coli; ATCC 25922, 24 h): 44 µM (≈ 38.7 µg/mL)
MIC100 (Salmonella typhimurium; [6]): inactive
MIC50 (Salmonella typhimurium; Salmonella enterica, ATCC 14028, 24 h, read-out: MIC50): 44 µM (≈ 38.7 µg/mL)
MIC50 [1]: inactive
MIC100 [1]: inactive
MIC50 (Candida albicans): inactive
MIC100 (Candida albicans): inactive
CC50 at 48 h [2]: > 114 µM
MIC50 (Nannizzia gypsea): inactive
MIC100 (Nannizzia gypsea): inactive
MIC50 (Candida parapsilosis): inactive
MIC100 (Candida parapsilosis): inactive
MIC50 (Trichophyton tonsurans): inactive
MIC100 (Trichophyton tonsurans): inactive
MIC100 (Cryptococcus neoformans): inactive
MIC50 (Cryptococcus neoformans; ATCC 90012, 24 h): 45.5 µM (≈ 40 µg/mL)
MIC100 (Staphylococcus aureus [3]): inactive
MIC50 (Staphylococcus aureus [3]): 177 µM (≈ 156 µg/mL)

CC(C)=CCC[C@]1(C)[C@@H](CC=C(C)C)C[C@@]2(CC=C(C)C)C(=O)C(C(=O)c3ccc(OS(=O)(=O)c4ccc(C)cc4)c(OS(=O)(=O)c4ccc(C)cc4)c3)=C(O)[C@]1(CC=C(C)C)C2=O
MIC50 (Pseudomonas aeruginosa): inactive
MIC100 (Pseudomonas aeruginosa): inactive
MIC50 (Bacillus cereus; ATCC 11778, 24 h): 171 µM (≈ 156 µg/mL)
MIC (Bacillus cereus; ATCC 11778, 24 h): 21.9 µM (≈ 20 µg/mL)
MIC100 (Proteus mirabilis): inactive
Ratio (Staphylococcus aureus [4]): 4.39
MIC50 (Candida tropicalis): inactive
MIC100 (Candida tropicalis): inactive
MIC50 (Pichia kudriavzevii): inactive
MIC100 (Pichia kudriavzevii): inactive
MIC50 (Nakaseomyces glabratus): inactive
MIC100 (Nakaseomyces glabratus): inactive
MIC50 (Escherichia coli): inactive
MIC100 (Escherichia coli): inactive
MIC50 (Salmonella typhimurium; [6]): inactive
Ratio [5]: 3.5
MIC50 ([1]; ATCC 12228, 24 h): 2740 µM (≈ 2500 µg/mL)
MIC50 (Candida albicans): inactive
MIC100 (Candida albicans): inactive
CC50 at 48 h [2]: > 113 µM
MIC50 (Nannizzia gypsea): inactive
MIC100 (Nannizzia gypsea): inactive
MIC50 (Candida parapsilosis): inactive
MIC100 (Candida parapsilosis): inactive
MIC50 (Trichophyton tonsurans): inactive
MIC100 (Trichophyton tonsurans): inactive
MIC100 (Cryptococcus neoformans): inactive
MIC50 (Cryptococcus neoformans; ATCC 90012, 24 h): 43.9 µM (≈ 40 µg/mL)
MIC50 (Staphylococcus aureus [3]): 43 µM (≈ 39.2 µg/mL)
MIC (Staphylococcus aureus [3]): 2.74 µM (≈ 2.5 µg/mL)

CC(C)=CCC[C@]1(C)[C@@H](CC=C(C)C)C[C@@]2(CC=C(C)C)C(=O)C(C(=O)c3ccc(OC(=O)c4ccccc4)c(OC(=O)c4ccccc4)c3)=C(O)[C@]1(CC=C(C)C)C2=O
MIC100 (Pseudomonas aeruginosa): inactive
MIC100 (Bacillus cereus): inactive
MIC50 (Proteus mirabilis): inactive
MIC100 (Proteus mirabilis): inactive
MIC50 (Candida tropicalis): inactive
MIC100 (Candida tropicalis): inactive
MIC50 (Pichia kudriavzevii): inactive
MIC100 (Pichia kudriavzevii): inactive
MIC50 (Nakaseomyces glabratus): inactive
MIC100 (Nakaseomyces glabratus): inactive
MIC100 (Escherichia coli): inactive
MIC50 (Escherichia coli; ATCC 25922, 24 h): 48 µM (≈ 38.9 µg/mL)
MIC100 (Salmonella typhimurium; [6]): inactive
MIC50 (Salmonella typhimurium; Salmonella enterica, ATCC 14028, 24 h): 49.3 µM (≈ 40 µg/mL)
MIC50 [1]: inactive
MIC100 [1]: inactive
MIC50 (Candida albicans): inactive
MIC100 (Candida albicans): inactive
CC50 at 48 h [2]: > 123 µM
MIC50 (Nannizzia gypsea): inactive
MIC100 (Nannizzia gypsea): inactive
MIC50 (Candida parapsilosis): inactive
MIC100 (Candida parapsilosis): inactive
MIC50 (Trichophyton tonsurans): inactive
MIC100 (Trichophyton tonsurans): inactive
MIC100 (Cryptococcus neoformans): inactive
MIC50 (Cryptococcus neoformans; ATCC 90012, 24 h): 49.3 µM (≈ 40 µg/mL)
MIC100 (Staphylococcus aureus [3]): inactive
MIC50 (Staphylococcus aureus [3]): 1540 µM (≈ 1250 µg/mL)

CC(C)=CCC[C@]1(C)[C@@H](CC=C(C)C)C[C@@]2(CC=C(C)C)C(=O)C(C(=O)c3ccc(OS(C)(=O)=O)c(OS(C)(=O)=O)c3)=C(O)[C@]1(CC=C(C)C)C2=O
MIC50 (Pseudomonas aeruginosa): inactive
MIC100 (Pseudomonas aeruginosa): inactive
MIC50 (Bacillus cereus; ATCC 11778, 24 h): 1650 µM (≈ 1250 µg/mL)
MIC (Bacillus cereus; ATCC 11778, 24 h): 1.65 µM (≈ 1.25 µg/mL)
MIC50 (Proteus mirabilis): inactive
MIC100 (Proteus mirabilis): inactive
Ratio (Staphylococcus aureus [4]): 3.66
MIC50 (Candida tropicalis): inactive
MIC100 (Candida tropicalis): inactive
MIC100 (Pichia kudriavzevii): inactive
MIC50 (Pichia kudriavzevii; ATCC 6258, 24 h): 52.7 µM (≈ 40 µg/mL)
MIC100 (Nakaseomyces glabratus): inactive
MIC100 (Escherichia coli): inactive
MIC50 (Escherichia coli; ATCC 25922, 24 h): 205 µM (≈ 156 µg/mL)
MIC50 (Salmonella typhimurium; [6]): inactive
MIC100 (Salmonella typhimurium; [6]): inactive
MIC50 [1]: inactive
MIC100 [1]: inactive
MIC50 (Candida albicans): inactive
MIC100 (Candida albicans): inactive
CC50 at 48 h [2]: > 132 µM
MIC50 (Nannizzia gypsea): inactive
MIC100 (Nannizzia gypsea): inactive
MIC50 (Candida parapsilosis): inactive
MIC100 (Candida parapsilosis): inactive
MIC50 (Trichophyton tonsurans): 3290 µM (≈ 2500 µg/mL)
MIC100 (Trichophyton tonsurans): inactive
MIC100 (Cryptococcus neoformans): inactive
MIC50 (Cryptococcus neoformans; ATCC 90012, 24 h): 52.7 µM (≈ 40 µg/mL)
MIC50 (Staphylococcus aureus [3]): 51 µM (≈ 38.7 µg/mL)
MIC (Staphylococcus aureus [3]): 3.29 µM (≈ 2.5 µg/mL)

CC(=O)Oc1ccc(C(=O)C2=C(O)[C@]3(CC=C(C)C)C[C@H](CC=C(C)C)[C@@](C)(CCC=C(C)C)[C@](CC=C(C)C)(C2=O)C3=O)cc1OC(C)=O
MIC50 (Pseudomonas aeruginosa): inactive
MIC100 (Pseudomonas aeruginosa): inactive
MIC50 (Bacillus cereus): inactive
MIC (Bacillus cereus; ATCC 11778, 24 h): 0.227 µM (≈ 0.156 µg/mL)
MIC50 (Proteus mirabilis): inactive
MIC100 (Proteus mirabilis): inactive
Ratio (Staphylococcus aureus [4]): 3.31
MIC50 (Candida tropicalis): inactive
MIC100 (Candida tropicalis): inactive
MIC100 (Pichia kudriavzevii): inactive
MIC50 (Pichia kudriavzevii; ATCC 6258, 24 h, read-out: MIC50): 3640 µM (≈ 2500 µg/mL)
MIC100 (Nakaseomyces glabratus): inactive
MIC100 (Escherichia coli): inactive
MIC50 (Escherichia coli; ATCC 25922, 24 h): 1820 µM (≈ 1250 µg/mL)
MIC50 (Salmonella typhimurium; [6]): inactive
MIC100 (Salmonella typhimurium; [6]): inactive
MIC50 [1]: inactive
MIC100 [1]: inactive
MIC50 (Candida albicans): inactive
MIC100 (Candida albicans): inactive
CC50 at 48 h [2]: 114 µM
MIC50 (Nannizzia gypsea): inactive
MIC50 (Candida parapsilosis): inactive
MIC100 (Candida parapsilosis): inactive
MIC (Trichophyton tonsurans; read-out: MIC100): 3640 µM (≈ 2500 µg/mL)
MIC50 (Cryptococcus neoformans; ATCC 90012, 24 h, read-out: MIC50): 56 µM (≈ 38.5 µg/mL)
MIC (Cryptococcus neoformans; ATCC 90012, 24 h, read-out: MIC100): 3.64 µM (≈ 2.5 µg/mL)
MIC50 (Staphylococcus aureus [3]): 56 µM (≈ 38.5 µg/mL)
MIC (Staphylococcus aureus [3]): 3.64 µM (≈ 2.5 µg/mL)
